PGE2 EP2 inh = blocks the human prostaglandin E2 receptor EP2 | C6 glioma cells expressing human EP2, cAMP TR-FRET; cells stimulated with saturating PGE2 | actives 0.52% (n = 260,000) | AID 1422 | inhibition, % at 25 µM;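 active = percent inhibition above 40 after rounding to a whole number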;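 also: rat C6 glioma host cells with rolipram phosphodiesterase inhibitor present; the protocol text gives 20 µM as final concentration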
EP2 mod = EP2 receptor (human) modulation | induction, % at 25 µM | EP2-expressing cells, cAMP HTRF FRET, PGE2 co-stimulation | AID 940 | P43116 | actives 0.83% (n = 260,000);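 active = compounds whose cAMP rise, as percent of the full-agonist control response, exceeds 60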;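 also: rat C6 glioma line stably carrying human EP2 under a CMV promoter; the protocol text gives 20 µM as final concentration; 100% = response of wells given 1 µM PGE2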
NPY-Y1 antag = antagonists of human neuropeptide Y receptor Y1 | P25929 | HEK293-CNG Y1 cells, membrane potential fluorescence; NPY at EC95, then isoproterenol | inhibition, % at 3.6 µM | actives 1% (n = 200,000) | AID 1040;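 active = inhibition above the campaign mean inhibition of all tested compounds plus 3 SD, cut at about 20% in these data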;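 also: 0% = DMSO wells given NPY plus isoproterenol and 100% = isoproterenol alone without NPY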
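Test system – HEK293 Y1/CNG channel cell line · Also added – NPY agonist 25 nM, then isoproterenol 1 µM plus Ro 20-1724 25 µM · Compound dosing – one concentration, 3.6 µM, in 0.4% DMSO · Schedule – compound incubation 1 h at room temperature, readout 45 min post-stimulation · Technique – fluorescence, membrane potential probe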
NPY-Y1 PAM-ag = potentiates or activates human NPY-Y1 receptor; NPY-Y1 expressing cells, potentiator/agonist activation; activation, % at 3.6 µM; actives 0.37% (n = 220,000); AID 1304; in the data active = activation above about 33%, passing the limit was not always enough;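 also: cells stimulated with NPY at EC10 then isoproterenol at EC100; 0% = low agonist plus stimulus and 100% = saturating agonist plus stimulus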
NPY2 pot ag = potentiates or activates human NPY-Y2 receptor. P49146. cells expressing NPY-Y2, potentiator/agonist read-out. activation, % at 3.6 µM. actives 0.45% (n = 220,000). AID 1359; in the data active = activation above about 27%;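 also: cells stimulated with NPY near EC25 plus isoproterenol at EC100; 0% = vehicle plus submaximal agonist and 100% = vehicle plus saturating agonist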
Target sequence (P49146 whole entry, looked up): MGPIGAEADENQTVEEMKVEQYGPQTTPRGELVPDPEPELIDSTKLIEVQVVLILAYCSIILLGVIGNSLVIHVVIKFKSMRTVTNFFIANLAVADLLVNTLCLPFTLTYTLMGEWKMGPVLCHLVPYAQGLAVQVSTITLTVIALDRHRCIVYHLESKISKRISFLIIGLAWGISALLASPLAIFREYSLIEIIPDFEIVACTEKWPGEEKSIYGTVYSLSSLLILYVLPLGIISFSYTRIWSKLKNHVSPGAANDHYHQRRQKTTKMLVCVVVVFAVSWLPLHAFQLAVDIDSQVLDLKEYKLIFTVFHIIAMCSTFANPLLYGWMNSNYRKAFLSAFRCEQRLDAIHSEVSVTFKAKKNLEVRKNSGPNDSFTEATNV
NPY-Y2 antag = NPY-Y2 (human) receptor antagonism | actives 0.99% (n = 140,000) | NPY-Y2 expressing cells, antagonist mode | inhibition, % at 2.7 µM | P49146 | AID 793; in the data active = inhibition above about 17%;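 also: 0% = vehicle with agonist challenge and 100% = reference antagonist with challenge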
Numbers without * were called inactive; · = no result given; ! = not active in a repeat. The list is not random: actives were taken first. Their share in the collection is about 2.8%.

SMILES	PGE2 EP2 inh	EP2 mod	NPY-Y1 antag	NPY-Y1 PAM-ag	NPY2 pot ag	NPY-Y2 antag
Nc1nc(-c2ccc3ccccc3c2)cs1	6	-47	-6	17	6	·
CC(C)OC(=O)c1c(-c2ccc(C(C)C)cc2)csc1NC(=O)C1CCCO1 (centres undefined)	13	63*	3	-24	-12	5
Cc1cc2ccc(OC(=O)c3ccc(N=C(N)N)cc3)cc2oc1=O	116*	4	·	·	·	·
Cc1ccc(NC(=S)N2CCC(N(C)CC3CCCO3)CC2)cc1 (centres undefined)	2	-1	0	-11	10	·
N#CC1=C(N)OC2=C(C(=O)CCC2)C1c1ccc(OCc2cccc3ccccc23)cc1 (centres undefined)	10	-21	·	·	·	·
Cc1nc(-c2cccc(NS(=O)(=O)c3cn(C)nc3C)c2)cs1	8	-54	·	·	·	·
CCSc1cc(N2CCCC2)nc(-c2ccccc2)n1	7	64*	4	-9	-3	5
CCOc1ccc(NC2c3ccccc3C(=O)N2Cc2ccc3c(c2)OCO3)cc1 (centres undefined)	8	34	-3	-4	6	2
Cc1cc2cc(CN(Cc3ccccc3)Cc3nnnn3C3CCCC3)c(=O)[nH]c2cc1C	14	71*	·	·	·	·
N#Cc1nc(COc2ccc(F)cc2)oc1N1CCN(Cc2ccccc2)CC1	·	-10	34*	-30	-17	32*
Cc1ccc(S(=O)(=O)C/N=C(/NC(=S)N(c2ccccc2)c2ccccc2)c2ccccc2)cc1	1	61*	-2	-10	-4	4
COc1ccc(CNc2nc3ccccc3n2CCN2CCCCC2)c(OC)c1	3	-10	29*	-29	-7	26*
Oc1cc(O)c2c(c1)O[C@H](c1ccc(O)c(O)c1)[C@@H](O)[C@@H]2c1c(O)cc(O)c2c1O[C@@H](c1ccc(O)c(O)c1)[C@H](O)C2	51*	17	·	·	·	·
O=C(O)CC1=NNC(=O)C2C=CC=CC12 (centres undefined)	9	-4	·	·	·	·
Cc1ccc2c(c1)C=CC(C)N2C(=O)c1ccccc1 (centres undefined)	6	64*	6	9	11	7
CCc1ccc(-c2csc3ncn(CC(=O)N4CCCC4)c(=O)c23)cc1	8	-109	·	·	·	·
CCn1c(=O)oc2cc(S(=O)(=O)N3CCCN(C(C)=O)CC3)c(Cl)cc21	5	-27	·	·	·	·
CCCCCCCCNC(C)C(O)c1ccc(SC(C)C)cc1 (centres undefined)	115*!	-23	-2	-3	12	5
COc1cc(OC)cc(C(=O)N2CCC(C(=O)Nc3ccc(C)c(Cl)c3)CC2)c1	10	-80	·	·	·	·
Cc1ccccc1NC(=S)N1CCN(Cc2ccc3c(c2)OCO3)CC1	8	-1	7	-2	0	3
CCc1nc2ccc(F)cc2c(C(=O)NC2CCCCC2C)c1C (centres undefined)	5	19	35*	-82	-53	29*
Cc1nn(-c2ccccc2)c(C)c1/C=N/n1cnnc1	10	18	0	12	1	·
Cc1cc2cc(CN(CC3CCCO3)C(c3nnnn3CC3CCCO3)C(C)C)c(=O)[nH]c2cc1C (centres undefined)	8	-1	·	·	·	·
COc1ccccc1C(=O)Nc1ccc(C2=NNC(=O)CC2C)cc1 (centres undefined)	15	29	96*	-77	-17	72*
Cc1ccc(NC2=C(Cl)C(=O)c3ccccc3C2=O)cc1	5	-1	6	4	0	1
SMILES	PGE2 EP2 inh	EP2 mod	NPY-Y1 antag	NPY-Y1 PAM-ag	NPY2 pot ag	NPY-Y2 antag
CCOc1nc(SCCOc2ccc(C)cc2)nc(N(C)C)n1	12	38	12	-48	-14	11
Cn1c(C(=O)NCCC2=CCCCC2)cc2c(=O)n3ccccc3nc21	12	63*	4	-19	-5	3
O=C(O)CCCC(=O)Nc1ccc(N2CCCCC2)cc1	8	19	·	·	·	·
O=C(c1cccs1)N(Cc1ccco1)c1nc(-c2ccc(F)cc2)cs1	16	53	14	1	8	18*
CCOc1ccc(NC(=O)c2c(C)c(CC)nc3ccccc23)cc1	12	-18	·	·	·	·
COCCn1c(SCC(C)=O)nc2c1c(=O)[nH]c(=O)n2C	6	3	·	·	·	·
CC(/C=N/NC(=O)Cn1nnc(N)n1)=C\c1ccc(C(C)C)cc1	2	89*	·	-6	-34	·
Cc1cc(C#N)c(C)n1-c1cc(C(F)(F)F)ccc1N1CCOCC1	7	33	21*	-13	-17	20*
Fc1ccc(Cn2cccc2C2=NC(c3ccccc3)CO2)cc1 (centres undefined)	1	61*	6	-4	11	·
CC(C)c1nc2ccccc2c2nnc(SCC(=O)Nc3nc4c(s3)CCCC4)n12	16	64*	·	·	·	·
COc1ccc2cc(CN(Cc3cccs3)C(c3nnnn3C3CCCC3)C(C)C)c(=O)[nH]c2c1 (centres undefined)	8	69*	·	·	·	·
CC(C)C[C@H](NC(=O)c1nc[nH]c1C(=O)NCCCCCNC(=O)OC(C)(C)C)C(=O)OCc1ccccc1	12	-13	-13	39*	36*	·
O=C1C2[C@@H](c3ccccc3)N[C@@H](c3ccccc3)C1[C@@H](c1ccccc1)N[C@H]2c1ccccc1	47*	-9	·	·	·	·
COc1cc(/C=C/C(=O)CC(=O)/C=C/c2ccc(O)c(OC)c2)ccc1O	74*	-65	-1	30	20	-2
Cc1cc(N/N=C\c2ccccc2)nc(-c2ccccc2O)n1	15	7	3	-22	3	3
O=C(Nc1cccc(NC(=O)c2cccc3c(Br)cccc23)c1)c1ccco1	10	-44	·	·	·	·
Cc1ccc(NS(=O)(=O)c2ccc(OCC(=O)Nc3cccc([N+](=O)[O-])c3)c(C)c2)cc1	3	-28	-16	44*	28	-5
CN(C)c1ncnc2c1ncn2CCn1cnc2c(N(C)C)ncnc21	46*	29	·	·	·	·
Fc1ccc(N2CCN(Cc3nnnn3Cc3ccc4c(c3)OCO4)CC2)cc1	9	-68	·	·	·	·
CCS(=O)(=O)N1Cc2ccccc2CC1C(=O)Nc1ncc(C)s1 (centres undefined)	9	-6	1	-23	-3	·
O=C(NNc1ccc(Br)cn1)C(=O)NNc1ccc(Br)cn1	4	-13	·	·	·	·
CCc1nn(CC(=O)NC2CCCCC2)c(=O)c2cc3ccsc3n12	·	-51	·	·	·	·

Bioassay records: PubChem BioAssay, several laboratories
